The target of assay [1] is T1, Histamine H3 receptor (Homo sapiens, UniProt Q9Y5N1). The assay can be described thus: Displacement of [125I]iodoproxyfan from human recombinant histamine H3 receptor expressed in CHO-K1 cells. The class given is cell-based. The essentials:
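Stably transfected CHO-K1 cells washed and harvested in PBS, homogenized in ice-cold 50 mmol/L Na2HPO4/KH2PO4 pH 7.5. Membranes pelleted at 23,000g. Membranes incubated 60 min at 25 °C with 25 pmol/L [125I]iodoproxyfan ± competitor, in triplicate. Stopped by ice-cold medium and filtration through PEI-soaked glass fibre filters; gamma counting. Nonspecific binding defined with imetit. Ki by Cheng-Prusoff; mean of at least triplicate experiments.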
A general note: Loss of bound radioactivity is the signal in a displacement assay; it reports binding, not function.

Assay [2] concerns Mus musculus. The experiment in a line: Antagonist activity at histamine H3 receptor in po dosed Swiss mouse cerebral cortex assessed as Ntau-methylhistamine level after 90 mins by radioimmunoassay. The class given is functional. The settings on record: 1.5 h. The gist of the method:
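Swiss mice fasted 24 h, then dosed orally. Decapitated 90 min later; cerebral cortex homogenized in 10 vol ice-cold 0.4 M perchloric acid. Nτ-methylhistamine measured by radioimmunoassay. Response related to the maximal rise produced by ciproxifan 3 mg/kg po. At least triplicate experiments; ED50 calculated as mean with SEM.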

Assay [3] addresses T1, Histamine H3 receptor. The experiment in a line: Displacement of [3H](R)-alpha-methylhistamine from human histamine H3 receptor expressed in rat C6 cells. The assay is classed as cell-based.
Assay [4] addresses T1, Histamine H3 receptor.

Bounds are passed on as bounds.

T1 sequence (Q9Y5N1 whole entry): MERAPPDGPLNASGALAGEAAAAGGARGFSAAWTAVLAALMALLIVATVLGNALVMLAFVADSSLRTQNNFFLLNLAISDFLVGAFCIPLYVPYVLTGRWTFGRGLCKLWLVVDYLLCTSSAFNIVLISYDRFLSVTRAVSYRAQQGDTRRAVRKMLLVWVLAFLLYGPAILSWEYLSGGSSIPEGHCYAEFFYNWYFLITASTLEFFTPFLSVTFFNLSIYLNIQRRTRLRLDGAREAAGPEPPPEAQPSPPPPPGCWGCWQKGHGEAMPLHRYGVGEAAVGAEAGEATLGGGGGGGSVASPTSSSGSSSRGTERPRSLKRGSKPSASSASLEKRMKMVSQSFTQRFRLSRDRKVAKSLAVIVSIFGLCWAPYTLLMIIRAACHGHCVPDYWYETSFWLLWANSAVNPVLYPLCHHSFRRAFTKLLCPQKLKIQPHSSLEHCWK

For `FC(F)(F)c1cccc(OCCN2CCC(N3CCCCC3)CC2)c1`, in assay [1] (read-out: Ki), the Ki was determined as 0.164 µM.

With `Clc1ccc(CCCOCCCN2CCCCC2)cc1` [PITOLISANT], in assay [2], the ED50 (in general, the dose at which the effect has come halfway, by size or by number of responders) was found to be 1.6 mg/kg. For `CCCCC1CCN(CCCOCCCc2ccccc2)CC1`, the Ki in assay [1] (read-out: Ki) turned out to be 0.274 µM. Further, in assay [2], the ED50 was greater than 10 mg/kg. Regarding `Cc1ccc(OCCN2CCC(N3CCCCC3)CC2)cc1`, in assay [1] (read-out: Ki), the Ki is 0.3 µM. In the case of `CC(C)(C)c1ccc(OCCCN2CCC(N3CCCCC3)CC2)cc1`, the Ki in assay [1] (read-out: Ki) turned out to be 0.1 µM. Also, the ED50 in assay [2] is greater than 20 mg/kg. Regarding `c1ccc(CCCOCCCN2CCCCC2)cc1`, the Ki in assay [1] (read-out: pKi (converted)) was 0.00316 µM; in assay [3] it was 0.0031 µM. The median effective dose (ED50) in assay [2] worked out at 3.7 mg/kg. In the case of `Clc1ccc(OCCCN2CCC(N3CCCCC3)CC2)cc1`, the Ki in assay [1] (read-out: Ki) turned out to be 0.165 µM. The ED50 in assay [2] was greater than 20 mg/kg. For the compound `c1ccc(CCCOCCCN2CCC3CCCCC3C2)cc1` (centres undefined), the Ki in assay [1] (read-out: Ki) was determined as 0.393 µM. Also, the ED50 in assay [2] was greater than 10 mg/kg. Regarding `Clc1cccc(OCCN2CCC(N3CCCCC3)CC2)c1`, the Ki in assay [1] (read-out: Ki) turned out to be 0.235 µM.

As for `CNC(=O)c1ccc(Oc2ccc3c(c2)CCN(C2CCC2)CC3)nc1`, in assay [4], the pKb – broadly, the negative decadic logarithm of the Kb, by convention in mol/L – is 9.3. With `COc1cccc(OCCN2CCC(N3CCCCC3)CC2)c1`, the Ki in assay [1] (read-out: Ki) was found to be 0.132 µM. As for `CCCC1CCN(CCCOCCCc2ccccc2)CC1`, the Ki in assay [1] (read-out: Ki) was determined as 0.249 µM. In addition, the ED50 in assay [2] is greater than 10 mg/kg. Take `C[C@H]1[C@H]2CC[C@H]3[C@@H]4CC=C5C[C@@H](N(C)C)CC[C@]5(C)[C@H]4CC[C@]23CN1C` [CONESSINE]: the Ki in assay [1] (read-out: pKi (converted)) is 0.00501 µM. Regarding `c1ccc(COCCCc2c[nH]cn2)cc1` [PROXYFAN], in assay [1] (read-out: pKi (converted)), the Ki was 0.00251 µM. For the same compound, in assay [2], the ED50 was greater than 10 mg/kg. Regarding `c1ccc(CCCOCCCN2CCC(Cc3ccccc3)CC2)cc1`, in assay [1] (read-out: Ki), the Ki worked out at 0.326 µM. In addition, the ED50 in assay [2] is greater than 10 mg/kg. `Clc1ccc(OCCN2CCC(N3CCCCC3)CC2)cc1`: the Ki in assay [1] (read-out: Ki) was found to be 0.176 µM. `COc1cccc(OCCCN2CCC(N3CCCCC3)CC2)c1`: the Ki in assay [1] (read-out: Ki) is greater than 10 µM. The ED50 in assay [2] was greater than 20 mg/kg. `c1ccc(CCCOCCCN2CCc3ccccc3C2)cc1`: the Ki in assay [1] (read-out: Ki) is 0.56 µM. Moreover, the median effective dose (ED50) in assay [2] is greater than 10 mg/kg.

The values are drawn from ChEMBL document CHEMBL1152124, “Piperidine variations in search for non-imidazole histamine H(3) receptor ligands” (Bioorg Med Chem, 2008).
